Test [1] can be described thus: Cytotoxicity against human HeLaC3 sensor cells assessed as decrease in YFP/CFP emission ratio within 72 hrs by FRET assay. The format is functional, HeLa C3. The gist of the method:
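HeLa-C3 cells stably express a CFP–DEVD linker–YFP FRET caspase-3 sensor. Cells were seeded at 7500 per well, and after 12−16 h a background-subtracted baseline was read (excitation 440 nm; emission 486 nm CFP, 535 nm YFP). Compound at 10 μM was added in fresh medium, with 0.1% DMSO vehicle and 500 nM paclitaxel as positive control. Plates were read repeatedly for up to 72 h. An active compound lowers the YFP/CFP ratio to 3 or below.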

Test [2] relates to HeLa. Nature of the test: Cytotoxicity against human HeLa cells assessed as decrease in cell viability at 10 uM after 72 hrs by MTT assay. The format is functional. Put shortly:
(§1)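 HeLa cells were exposed to compound at 10 μM for 72 h. Vehicle was medium with 0.1% DMSO; paclitaxel (500 nM) was the positive control. MTT (5 mg/mL stock in PBS) was added for 2 h at 37 °C. Crystals were dissolved in 10% SDS/0.01 M HCl for 24 h at 37 °C, and OD was read at 595 nm. Viability at 0 h was set to 100. Three independent experiments.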

In test [3] the test system is HeLa. Nature of the test: Induction of apoptosis in human HeLa cells assessed as morphological and condensed or fragmented DNA at 10 uM after 72 hrs by Hoechst 33342 staining in presence of z-VAD-fmk. The format is functional, cell-based. Put shortly:
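HeLa cells were treated with compound (10 μM) alone or with zVAD-fmk (50 μM) for 72 h. Controls were medium with 0.1% DMSO, with or without zVAD-fmk. Cells were stained with Hoechst 33342, washed three times with PBS, and imaged by phase contrast and fluorescence microscopy for cell and nuclear morphology.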

Test [4] relates to HeLa. The test is described as follows: Cytotoxicity against human HeLa cells assessed as decrease in cell viability after 72 hrs by MTT assay. The format is functional, cell-based. The gist of the method:
(§2)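 For each cell line, 3000 cells per well were cultured overnight, then given fresh medium with compound. Each compound was tested at ≥7 concentrations in a 3-fold dilution series, with a final DMSO-stock dilution of at least 1000-fold. After 72 h, viability was read by MTT (OD 595 nm). Inhibition was calculated as 1 − [(T72 − C0)/(C72 − C0)] against the 0.1% DMSO control and fitted sigmoidally versus log concentration. Values are mean ± SD, n = 3.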

The subject of test [5] is MDA-MB-435. The test is described as follows: Cytotoxicity against human MDA-MB-435 cells assessed as decrease in cell viability after 72 hrs by MTT assay. In kind it is functional, cell-based. Conditions: MDA-MB-435, 72 h. The gist of the method: as §2
Test [6] deals with HepG2. Nature of the test: Cytotoxicity against human HepG2 cells assessed as decrease in cell viability after 72 hrs by MTT assay. In kind it is functional, cell-based. Conditions: HepG2, 72 h. The gist of the method:
as §2

Test [7] concerns MCF7. Nature of the test: Cytotoxicity against human MCF7 cells assessed as decrease in cell viability after 72 hrs by MTT assay. The format is functional, cell-based. To be noted: MCF7, 72 h. Put shortly: as §2
Test [8] concerns MCF7. The test is described as follows: Cytotoxicity against human MCF7 cells overexpressing HER2 assessed as decrease in cell viability after 72 hrs by MTT assay. In kind it is functional, cell-based. Conditions: MCF7, 72 h. Put shortly: as §2
The subject of test [9] is HCT-116. Nature of the test: Cytotoxicity against human HCT116 cells assessed as decrease in cell viability after 72 hrs by MTT assay. The format is functional, cell-based. To be noted: HCT-116, 72 h. The gist of the method:
as §2

Test [10] can be described thus: Cytotoxicity against human HCT15 cells assessed as decrease in cell viability after 72 hrs by MTT assay. In kind it is functional, cell-based. To be noted: HCT-15, 72 h. The gist of the method: as §2
The subject of test [11] is HeLa. The test is described as follows: Cytotoxicity against human HeLa cells assessed as decrease in cell viability at 10 uM after 72 hrs by MTT assay relative to control. The format is functional. The gist of the method:
as §1

Test [12] concerns HeLa. Nature of the test: Induction of apoptosis in human HeLa cells assessed as caspase-3 activation at 10 uM after 24 hrs. The format is functional, cell-based. The gist of the method: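 HeLa cells were treated for 24 h with compound (10 μM), against 0.1% DMSO vehicle; the positive control was UV for 3 min, harvested after 6 h. Lysates were made in Tris pH 7.5/Triton buffer with protease inhibitors. A sample of 50 μg protein was incubated with Ac-DEVD-AMC in HEPES pH 7.5 buffer for 1 h at 37 °C in the dark. Fluorescence was read at 355/460 nm and expressed as net reading per μg protein.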

Data on five compounds can be found in ChEMBL document CHEMBL3286328, “Characterization of proapoptotic compounds from the bark of Garcinia oblongifolia” (J Nat Prod, 2014).

pIC50: −log10 of the molar value. Calls of active or inactive are those of the source. No cut-off for these calls is given here.

Take `COc1cc(O)c2c(=O)c3ccc(O)c(O)c3oc2c1CCC(C)(C)O` [NIGROLINEAXANTHONE T]: in test [1], the Ratio turned out to be 3. Besides, the viability at 10 µM in test [2] turned out to be 50%. Also, the outcome in test [3] was inactive. Further, the pIC50 is 5.33 in [4]; 5.05 in test [5]; 5.32 in test [6]; 5.52 in test [7]; 5.42 in test [8]; 5.43 in test [9]. In test [10], the pIC50 is 5.62.
In the case of `CC(C)=CCC/C(C)=C/C[C@@H]1C[C@]2(CC=C(C)C)C(=O)[C@@](CC=C(C)C)(C(=O)C(C(=O)c3cccc(O)c3)=C2O)[C@@]1(C)CCC=C(C)C` [GARCICOWIN B], the Ratio in test [1] is 3. Further, in [2], the viability at 10 µM worked out at 50%. Further, the outcome in test [3] was inactive. For the same compound, the pIC50 in test [4] is 4.97; in [5], 4.90; in test [6] it was 5.21; in [7], 4.97; in test [8], 4.72; in test [9], 5.22. Also, the pIC50 in test [10] is 5.02.
As for `CC(C)=CCC/C(C)=C/C[C@@H]1C(C)(C)[C@@]2(CC=C(C)C)C(=O)c3c(oc4cc(O)c(O)cc4c3=O)[C@](CC=C(C)C)(C2=O)C1(C)C` [OBLONGIFOLIN G], the Ratio in test [1] was 3. Moreover, the viability at 10 µM in [2] was 50%. For the same compound, the “fold change (FC)” value in test [11] is reported as above 30. Besides, the outcome in test [12] was Active. The outcome in test [3] was inactive. Also, the pIC50 was 5.41 in test [4]; 4.78 in [5]; 5.11 in [6]; 5.59 in test [7]; 5.54 in test [8]; 5.54 in test [9]. Further, the pIC50 in [10] was 5.40.
Regarding `CC(C)=CCC/C(C)=C/C[C@H]1C(C)(C)[C@@]2(CC=C(C)C)C(=O)c3c(oc4cc(O)c(O)cc4c3=O)[C@](CC=C(C)C)(C2=O)C1(C)C` [OBLONGIFOLIN F], the Ratio in test [1] was found to be 3. Also, in [2], the viability at 10 µM was 50%. Moreover, the “fold change (FC)” value in [11] is reported as above 30. Moreover, the outcome in test [12] was Active. In addition, the outcome in [3] was inactive. In addition, the negative logarithm of the IC50 (pIC50) in test [4] is 5.38; in test [5], 4.78; in test [6] it was 5.11; in test [7], 5.52; in [8], 5.29; in [9], 5.54. In addition, in [10], the pIC50 is 5.31.
As to `CC1(C)C=Cc2cc3c(=O)c4c(O)cc(O)cc4oc3c(O)c2O1`, in test [1], the Ratio is 3. The viability at 10 µM in [2] was 50%. Moreover, in [3], the result was inactive. The pIC50 in test [4] is 5.31; in test [5], 5.41; in test [6], 5.00; in [7], 4.93; in [8] it was 4.46; in test [9], 5.33. Besides, the pIC50 in test [10] was 5.29.
